Experimental data gathered from unrelated publications.
Protocols differ between the studies behind these lines.
Target: Serine/threonine-protein kinase WNK1 (WNK1, Homo sapiens, UniProt Q9H4A3)

SMILES	assay	conditions	remaining binding [%]
c1cncc(-c2cccc(Nc3nccc(NC4CCCCC4)n3)c2)c1	binding, competition with immobilised ligand	10 µM	87
C[C@H]1CCN(c2nccc(-c3cnn4ncccc34)n2)C1	binding	1 µM	91
NS(=O)(=O)c1cc(NC(=O)Cc2ccccc2)ccc1Oc1cccc(Cl)c1	cell-free assay, competition with immobilised ligand	1 µM	89
O=C(Nc1c[nH]nc1C(=O)NC1CCNCC1)c1cc(F)cc(F)c1	binding, competition with immobilised ligand	1 µM	100
CN(CCCC(F)(F)F)c1nccc(-c2cnn3ncccc23)n1	binding	1 µM	100
Nc1ncc2c(n1)-c1c([nH]c3ccc(C#CC4CC4)cc13)CCCC2	binding, competition with immobilised ligand	1 µM	97
COc1cnc(Nc2cccc(S(N)(=O)=O)c2)nc1N1CCN(c2ccccc2)C(=O)C1	binding, competition with immobilised ligand	1 µM	0
CN(C)C(=O)Cn1cc(-c2nc([C@@](C)(c3ccc(-c4cnc(N)nc4)cc3)C3CC3)no2)cn1	cell-free assay, competition with immobilised ligand	1 µM	94
CNC(=O)[C@@H]1CC[C@@H](n2c(-c3ccc4cnccc4c3)nc3ccc(C(=O)NCc4cccc(C(N)=O)c4)cc32)C1	binding, competition with immobilised ligand	1 µM	100
O=C1NC(c2ccccn2)Sc2ccccc21 (stereo not drawn)	cell-free assay, competition with immobilised ligand	1 µM	91
CN(C)c1nccc(-c2cnn3ncccc23)n1	binding	1 µM	100
O=C(O)[C@H]1[C@H](Cn2nnc3ccccc3c2=O)CC[C@@H]1C(=O)c1ccc(OCCC2CCOCC2)cc1	cell-free assay, competition with immobilised ligand	1 µM	100
O=C(NCCCN1CCOCC1)c1ccc(Nc2nccc(-c3cc4ccccc4s3)n2)cc1	binding, competition with immobilised ligand	1 µM	98
CN(C)c1ncc(F)c(-c2cnn3ncccc23)n1	binding	1 µM	87
O=C(c1ccc(Nc2nccc(-c3cc4ccccc4s3)n2)cc1)N1CCC(N2CCCC2)CC1	binding, competition with immobilised ligand	1 µM	88
c1cnn2ncc(-c3ccnc(N4CCC45COC5)n3)c2c1	binding	1 µM	100
O=C(NCCCN1CCOCC1)c1ccc(Nc2ncc(Cl)c(-c3ccc(Cl)s3)n2)cc1	binding, competition with immobilised ligand	1 µM	89
Cc1nc(N2CC[C@@H](O)C2)ncc1-c1cc(C(F)(F)F)cc2[nH]ncc12	binding, competition with immobilised ligand	1 µM	71
